Data as given in ChEMBL document CHEMBL1151276, “Antiviral Terpenoid Constituents of Ganoderma pfeifferi” (J Nat Prod, 2005).
Converted amounts (≈) assume the structure as drawn. The source made the active and inactive calls. The rule behind the calls is not given here.

Legend:
Format in all cases: functional, organism-based
Staphylococcus aureus = experiment: Antimicrobial activity against Staphylococcus aureus ATCC 6538 at 200 ug/disk by agar diffusion method
In short: (§1)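 Agar diffusion per European Pharmacopoeia. Antibiotic medium No. 1 inoculated with cell suspension and poured into plates. Paper disks loaded with 200 µg substance placed on the cooled agar, then prediffused 2 h in a refrigerator. Incubation 18 h at 37 °C (C. maltosa at 27 °C). Inhibition zone diameters read at end of incubation. Penicillin G positive control.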

Escherichia coli = experiment: Antimicrobial activity against Escherichia coli ATCC 11229 at 200 ug/disk by agar diffusion method; in short: as §1
Candida maltosa = experiment: Antimicrobial activity against Candida maltosa SBUG 700 at 200 ug/disk by agar diffusion method; in short: as §1
Influenza A virus = experiment: Antiviral activity against influenza A virus infected in MDCK cells
In short: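 Each compound (1.0 mg) was dissolved in 100 µL methanol, then in MEM, giving a 1 mg/mL stock. Compounds were tested at noncytotoxic concentrations against influenza A virus and HSV type I.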

Compound: CC(CC(=O)C[C@@](C)(O)C1=C[C@H](O)[C@]2(C)[C@]1(C)C(=O)C=C1[C@@]3(C)CCC(=O)C(C)(C)[C@@H]3C[C@H]3O[C@@]132)C(=O)O (stereo not given in full)
- Activity (Staphylococcus aureus): inactive
- Activity (Escherichia coli): inactive
- Activity (Candida maltosa): inactive

Compound: C/C(C=O)=C\CC[C@@H](C)[C@H]1CC[C@@]2(C)C3=CC[C@H]4C(C)(C)C(=O)CC[C@]4(C)C3=CC[C@]12C [GANODERAL A]
- Activity (Influenza A virus): inactive

Compound: CC(C)[C@@H](C)/C=C/[C@@H](C)[C@H]1CC[C@H]2C3=CCC4CC(=O)CC[C@]4(C)[C@H]3CC[C@]12C (stereo not given in full)
- Activity (Staphylococcus aureus): inactive
- Activity (Escherichia coli): inactive
- Activity (Candida maltosa): inactive

Compound: C/C(=C\CC[C@@H](C)[C@H]1CC[C@@]2(C)C3=CC[C@H]4C(C)(C)C(=O)CC[C@]4(C)C3=CC[C@]12C)CO [GANODEROL A]
- Activity (Influenza A virus): inactive
- Activity (Staphylococcus aureus): inactive
- Activity (Escherichia coli): inactive
- Activity (Candida maltosa): inactive

Compound: C[C@H](CCC1OC1(C)CO)[C@H]1CC[C@@]2(C)C3=C(CC[C@]12C)[C@@]1(C)CCC(=O)C(C)(C)[C@@H]1CC3=O (stereo not given in full) [GANODERONE C]
- IC50 (Influenza A virus): 2.6 µg/mL (≈ 5.52 µM)

Compound: C/C(C=O)=C\CC[C@@H](C)[C@H]1CC[C@@]2(C)C3=C(CC[C@]12C)[C@@]1(C)CCC(=O)C(C)(C)[C@@H]1CC3=O [LUCIALDEHYDE B]
- IC50 (Influenza A virus): 3 µg/mL (≈ 6.63 µM)
- Activity (Staphylococcus aureus): inactive
- Activity (Escherichia coli): inactive
- Activity (Candida maltosa): inactive

Compound: NC12CC3CC(CC(C3)C1)C2.O=S(=O)(O)O [AMANTADINE SULFATE]
- IC50 (Influenza A virus): 15 µg/mL

Compound: CC(C)[C@@H](C)/C=C/[C@@H](C)[C@H]1CC[C@H]2C3=CC[C@H]4C[C@@H](O)CC[C@]4(C)[C@H]3CC[C@]12C
- IC50 (Influenza A virus): 0.78 µg/mL (≈ 1.96 µM)
- Activity (Staphylococcus aureus): inactive
- Activity (Escherichia coli): inactive
- Activity (Candida maltosa): inactive

Compound: C/C(=C\CC[C@@H](C)[C@H]1CC[C@@]2(C)C3=C(CC[C@]12C)[C@@]1(C)CCC(=O)C(C)(C)[C@@H]1CC3=O)CO [GANODERONE A]
- Activity (Influenza A virus): inactive
- Activity (Staphylococcus aureus): inactive
- Activity (Escherichia coli): inactive
- Activity (Candida maltosa): inactive
